Article PMC4277207 (ChemMedChem, 2014)
Read-outs that look alike come from different tables or passages of the source.

Tests used:
[1] = tested on: D1-like receptor (D1 and D5); test: [3H]SCH 23390 binding assay, rat striatal membranes; details: ratio of Ki values, rat brain preparation
[2] = tested on: D2-like receptor (D2, D3, and D4); test: [3H]spiperone binding assay, rat striatal; details: ratio of Ki values, rat brain preparation
Outline: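 The D2-like assay used [3H]spiperone at 0.2 nM on caudate-putamen membranes at 1.5 mg o.w.w./mL, in agonist-optimised Tris-HCl/KCl/MgCl2/CaCl2 buffer at pH 7.4. Nonspecific binding was set with 1 μM (+)-butaclamol, and KD was 0.4 nM. For two-site curves, the high-affinity Ki is reported. […] Values are means of 3–6 determinations.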

[3] = type: in vitro ADME

Selectivity D1-like/D3 [1] | Selectivity D2-like/D3 [2] | Compound | further results
49,482 | 175 | CCCN(CC[C@]1(O)C[C@H](NC(=O)c2cccc(Cl)c2)C1)[C@H]1CCc2nc(N)sc2C1 (relative stereo) [Compound 13, N-(cis-3-(2-(((S)-2-Amino-4,5,6,7-tetrahydrobenzo[d]thiazol-6-yl)(propyl)-amino)ethyl)-3-hydroxycyclobutyl)-3-chlorobenzamide] | –
29,789 | 138 | CCCN(CC[C@]1(O)C[C@@H](NC(=O)c2cccc(F)c2)C1)[C@H]1CCc2nc(N)sc2C1 (relative stereo) [Compound 16, N-(cis-3-(2-(((S)-2-Amino-4,5,6,7-tetrahydrobenzo[d]thiazol-6-yl)(propyl)amino)-ethyl)-3-hydroxycyclobutyl)-3-fluorobenzamide] | –
800 | 75 | CCCN(CC[C@]1(O)C[C@H](NS(=O)(=O)c2ccccc2OC)C1)[C@H]1CCc2nc(N)sc2C1 (relative stereo) [Compound 25, N-(cis-3-(2-(((S)-2-Amino-4,5,6,7-tetrahydrobenzo[d]thiazol-6-yl)(propyl)amino)-ethyl)-3-hydroxycyclobutyl)-2-methoxybenzenesulfonamide] | –
160,847 | 485 | CCCN(CC[C@]1(O)C[C@@H](NS(=O)(=O)c2ccccc2Cl)C1)[C@H]1CCc2nc(N)sc2C1 (relative stereo) [Compound 28, N-(cis-3-(2-(((S)-2-Amino-4,5,6,7-tetrahydrobenzo[d]thiazol-6-yl)(propyl)amino)-ethyl)-3-hydroxycyclobutyl)-2-chlorobenzenesulfonamide] | –
27,200 | 28 | CCCN(CC[C@]1(O)C[C@@H](NS(=O)(=O)c2cccc(Cl)c2)C1)[C@H]1CCc2nc(N)sc2C1 (relative stereo) [Compound 29, N-(cis-3-(2-(((S)-2-Amino-4,5,6,7-tetrahydrobenzo[d]thiazol-6-yl)(propyl)amino)-ethyl)-3-hydroxycyclobutyl)-3-chlorobenzenesulfonamide] | –
2,662 | 301 | CCCN(CCC1(O)CC(NC(=O)c2ccccc2)C1)[C@H]1CCc2nc(N)sc2C1 (stereo in doubt) [Compound 11, N-(cis-3-(2-(((S)-2-Amino-4,5,6,7-tetrahydrobenzo[d]thiazol-6-yl)(propyl)amino)-ethyl)-3-hydroxycyclobutyl)benzamide] | –
80,161 | 117 | CCCN(CCC1(O)CC(NC(=O)c2ccccc2Cl)C1)[C@H]1CCc2nc(N)sc2C1 (stereo in doubt) [Compound 12, N-(cis-3-(2-(((S)-2-Amino-4,5,6,7-tetrahydrobenzo[d]thiazol-6-yl)(propyl)amino)-ethyl)-3-hydroxycyclobutyl)-2-chlorobenzamide] | –
9,751 | 157 | CCCN(CCC1(O)CC(NC(=O)c2ccc(Cl)cc2)C1)[C@H]1CCc2nc(N)sc2C1 (stereo in doubt) [Compound 14, N-(cis-3-(2-(((S)-2-Amino-4,5,6,7-tetrahydrobenzo[d]thiazol-6-yl)(propyl)amino)-ethyl)-3-hydroxycyclobutyl)-4-chlorobenzamide] | –
56,180 | 412 | CCCN(CCC1(O)CC(NC(=O)c2ccc(F)cc2)C1)[C@H]1CCc2nc(N)sc2C1 (stereo in doubt) [Compound 17, N-(cis-3-(2-(((S)-2-Amino-4,5,6,7-tetrahydrobenzo[d]thiazol-6-yl)(propyl)amino)-ethyl)-3-hydroxycyclobutyl)-4-fluorobenzamide] | –
44,500 | 160 | CCCN(CCC1(O)CC(NC(=O)c2ccccc2OC)C1)[C@H]1CCc2nc(N)sc2C1 (stereo in doubt) [Compound 19, N-(cis-3-(2-(((S)-2-Amino-4,5,6,7-tetrahydrobenzo[d]thiazol-6-yl)(propyl)amino)-ethyl)-3-hydroxycyclobutyl)-2-methoxybenzamide] | –
20,000 | 15,208 | CCCN(CCC1(O)CC(NC(=O)c2ccc(-c3noc(C)n3)cc2)C1)[C@H]1CCc2nc(N)sc2C1 (stereo in doubt) [Compound 22, N-(cis-3-(2-(((S)-2-amino-4,5,6,7-tetrahydrobenzo[d]thiazol-6-yl)(propyl)amino)-ethyl)-3-hydroxycyclobutyl)-4-(5-methyl-1,2,4-oxadiazol-3-yl)benzamide] | –
22,812 | 98 | CCCN(CCC1(O)CC(NS(=O)(=O)c2cccc(OC)c2)C1)[C@H]1CCc2nc(N)sc2C1 (stereo in doubt) [Compound 26, N-(cis-3-(2-(((S)-2-Amino-4,5,6,7-tetrahydrobenzo[d]thiazol-6-yl)(propyl)amino)-ethyl)-3-hydroxycyclobutyl)-3-methoxybenzenesulfonamide] | –
1,631 | 65 | CCCN(CCC1(O)CC(NS(=O)(=O)c2ccc(OC)cc2)C1)[C@H]1CCc2nc(N)sc2C1 (stereo in doubt) [Compound 27, N-(cis-3-(2-(((S)-2-Amino-4,5,6,7-tetrahydrobenzo[d]thiazol-6-yl)(propyl)amino)-ethyl)-3-hydroxycyclobutyl)-4-methoxybenzenesulfonamide] | –
17,654 | 205 | CCCN(CCC1(O)CC(NS(=O)(=O)c2ccc(Cl)cc2)C1)[C@H]1CCc2nc(N)sc2C1 (stereo in doubt) [Compound 30, N-(cis-3-(2-(((S)-2-Amino-4,5,6,7-tetrahydrobenzo[d]thiazol-6-yl)(propyl)amino)-ethyl)-3-hydroxycyclobutyl)-4-chlorobenzenesulfonamide] | –
109,000 | 614 | CCCN(CCC1(O)CC(NS(=O)(=O)c2ccccc2F)C1)[C@H]1CCc2nc(N)sc2C1 (stereo in doubt) [Compound 31, N-(cis-3-(2-(((S)-2-Amino-4,5,6,7-tetrahydrobenzo[d]thiazol-6-yl)(propyl)amino)-ethyl)-3-hydroxycyclobutyl)-2-fluorobenzenesulfonamide] | –
97,500 | 91 | CCCN(CCC1(O)CC(NS(=O)(=O)c2cccc(F)c2)C1)[C@H]1CCc2nc(N)sc2C1 (stereo in doubt) [Compound 32, N-(cis-3-(2-(((S)-2-Amino-4,5,6,7-tetrahydrobenzo[d]thiazol-6-yl)(propyl)amino)-ethyl)-3-hydroxycyclobutyl)-3-fluorobenzenesulfonamide] | –
– | – | CCCN(CCC1(O)CC(NC(=O)c2ccc3ccccc3c2)C1)[C@H]1CCc2nc(N)sc2C1 (stereo partly shown) [Compound 3] | Percentage remaining of compounds in human liver microsomes ([3]; 0 h): 100%; Percentage remaining of compounds in human liver microsomes ([3]; 5 min): 79.2%; Percentage remaining of compounds in human liver microsomes ([3]; 10 min): 49.9%; Percentage remaining of compounds in human liver microsomes ([3]; 0.25 h): 34.9%; Percentage remaining of compounds in human liver microsomes ([3]; 0.5 h): 11.7%; Percentage remaining of compounds in human liver microsomes ([3]; 1 h): 2.1%

Compound | Selectivity D1-like/D3 [1] | Selectivity D2-like/D3 [2] | further results
CCCN(CCC1(O)CC(NS(=O)(=O)c2ccccc2)C1)[C@H]1CCc2nc(N)sc2C1 (stereo in doubt) [Compound 24, N-(cis-3-(2-(((S)-2-Amino-4,5,6,7-tetrahydrobenzo[d]thiazol-6-yl)(propyl)amino)-ethyl)-3-hydroxycyclobutyl)benzenesulfonamide] | 30,000 | 42 | –
